# ERp5 inh = inhibitors of human ERp5 | ERp5 insulin aggregation, absorbance 650 nm, 90 min | Q15084 | inhibition, % at 9.99 µM | AID 651711 | 350,000 tested, 0.05% active;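 active means mean replicate inhibition above about 25%, with every replicate also reaching it, limit read from the data, passing the limit was not always enough; inconclusive means only one of those two criteria met; inactive means neither criterion met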
# GSIS activator = GLuc luminescence reporter in INS-1E cells, primary screen for activators of glucose-dependent secretion of insulin; INS-1E GLuc reporter insulin secretion, 2-3 h; activation, % at 16.6 µM; 370,000 tested, 0.61% active;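 active means lowest replicate activation of at least 40%, so every replicate reaches that level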
# SIRT5 block = inhibitors of human sirtuin-5 desuccinylase. Purified SirT5, succinyl-peptide AMC, trypsin-coupled fluorescence. inhibition, % at 15 µM. Q9NXA8. 330,000 tested, 1.1% active; in the data active means inhibition above about 15%; inconclusive means no clear call, values can overlap the other calls
# Target sequence (Q9NXA8 whole entry, looked up): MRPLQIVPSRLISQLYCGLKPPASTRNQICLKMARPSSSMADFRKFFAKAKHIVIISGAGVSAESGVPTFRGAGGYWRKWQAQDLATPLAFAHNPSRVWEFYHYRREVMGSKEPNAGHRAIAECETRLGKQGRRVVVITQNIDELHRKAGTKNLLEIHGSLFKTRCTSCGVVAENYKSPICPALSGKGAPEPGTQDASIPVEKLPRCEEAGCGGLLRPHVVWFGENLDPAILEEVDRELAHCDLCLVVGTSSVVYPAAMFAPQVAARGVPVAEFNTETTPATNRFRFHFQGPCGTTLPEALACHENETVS
# S100A4 inh HTS = inhibitors of human S100A4 binding to myosin IIA peptide. AID 652163. inhibition, % at 10.7 µM. S100A4/TAMRA-MyoIIA peptide fluorescence polarization. 360,000 tested, 0.14% active. P26447;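 active means mean inhibition of at least 70% across replicates, with every replicate also reaching that level; inconclusive means mean inhibition reaches 70% but some replicates fall short; inactive means mean inhibition below 70%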
# Target sequence (P26447 whole entry, looked up): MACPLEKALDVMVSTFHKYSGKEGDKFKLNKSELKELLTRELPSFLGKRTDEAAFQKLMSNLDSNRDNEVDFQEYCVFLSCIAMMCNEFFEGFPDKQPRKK
#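 assay system = human S100A4 monomer with TAMRA-labelled myosin IIA peptide | also added = labelled myosin peptide probe, 5 nM | incubation = 5 min between mix addition and reading | control set = DMSO and TFP controls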
# PDI inh = blocks human protein disulfide isomerase activity | inhibition, % at 10 µM | P07237 | PDI insulin aggregation turbidity, A650, 90 min | 350,000 tested, 0.052% active | AID 588391;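 active means mean inhibition across replicates of 30% or more, whatever share of single replicates reach that level; inconclusive means mean inhibition below 30% while every single replicate reaches 30%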
# A number is an active result; 0 = inactive; ? = inconclusive; - = no result given. The list is not random: actives were taken first. Their share in the collection is about 1.5%.
SMILES,ERp5 inh,GSIS activator,SIRT5 block,S100A4 inh HTS,PDI inh
COCCCNC(=O)CCCn1c(=O)c2ccccc2n(Cc2cccc([N+](=O)[O-])c2)c1=O,0,0,0,0,0
O=C(CN1CCOCC1)N1CC2(C1)[C@@H](c1ccccc1)[C@@H](CO)N2Cc1cccc(F)c1,0,0,0,-,-
CC(C)C#Cc1cnc2c(c1)C(=O)N([C@H](C)CO)C[C@H](C)[C@@H](CN(C)C(=O)Nc1ccc(F)cc1)O2,0,0,0,0,-
O=C(c1cccnc1)N(Cc1ccccc1)c1ccccc1,0,117,0,0,0
CCCN1C[C@@H](C)[C@H](OC)CN(C)C(=O)c2cc(NC(=O)c3ccccc3F)ccc2OC[C@H]1C,0,0,0,0,-
Cc1cc(C)c(C(=O)OCC(=O)NC(=O)c2ccccc2)c(C)c1,0,0,0,0,0
Cc1ccc(S(=O)(=O)N(C)C[C@H]2Oc3c(NC(=O)Nc4ccccc4)cccc3C(=O)N([C@@H](C)CO)C[C@@H]2C)cc1,0,0,0,0,-
Cc1ccccc1S(=O)(=O)N1CCCCN2[C@H](CO)[C@@H](c3ccc(-c4ccccc4)cc3)[C@H]2C1,0,-,19,0,-
Cc1ccc(SC(C)C(=O)NC(N)=O)c(C)c1 (stereo not drawn),0,41,0,0,0
CCS(=O)(=O)N1CCCCN2[C@H](C1)[C@@H](c1ccc(-c3ccccc3)cc1)[C@@H]2CO,0,0,16,0,-
Cc1noc(C)c1NC(=O)Nc1ccc2c(c1)CC(=O)N([C@H](C)CO)C[C@@H](C)[C@H](CN(C)S(=O)(=O)c1ccc(Cl)cc1)O2,0,0,0,0,-
C#CCOCCOCCOCCNc1nc(N2CCN(C(=O)C(Cc3cc4ccccc4[nH]3)n3cc(C(N)C(C)CC)nn3)CC2)nc(N2CCN(C(=O)C(Cc3cc4ccccc4[nH]3)n3cc(C(N)C(C)CC)nn3)CC2)n1 (stereo not drawn),-,-,-,-,55
CCCCCc1ccc(OCCOCCn2c[n+](C)c3ccccc32)c(CCCCC)c1,-,-,-,-,0
CCCC(C)(C)C(=O)N1CCC1(C)C(=O)NS(=O)(=O)c1ccc(Cl)cc1 (stereo not drawn),0,42,0,0,0
C/C=C/c1ccc([C@@H]2[C@@H](CN(C)C(=O)CC)N(C(=O)NC(C)C)[C@H]2CO)cc1,0,0,0,0,-
CCOc1cccc(CN2CCC(N3CCC(C(=O)NCC4CCCO4)CC3)CC2)c1 (stereo not drawn),0,0,21,0,0
C=CCOc1ccc2c(c1)CCC1C2CCC2(C)C(O)C(O)CC12 (stereo not drawn),0,47,-,0,0
CC(C)c1ccc(Nc2ccc(C(=O)O)cc2[N+](=O)[O-])cc1,0,0,30.4,0,0
FC(F)(F)c1cc(-c2ccccc2)nc(-n2cc(Cl)cn2)n1,?,51.2,0,0,0
CCN1C(=O)[C@H]2[C@@H](c3ccccc3)N[C@]3(CCCN(Cc4ccccc4)C3=O)[C@H]2C1=O,0,0,23.6,0,0
COc1ccccc1NS(=O)(=O)c1cccc(C(=O)NCC(c2ccccc2OC)N2CCCC2)c1 (stereo not drawn),0,0,15,0,0
COc1ccc(S(=O)(=O)N[C@H]2C=C[C@@H](CC(=O)NCCc3ccncc3)O[C@H]2CO)cc1,0,0,29,0,-
COc1cc(NC(=O)CN2CCC(Cc3ccccc3)CC2)c(C)cc1[N+](=O)[O-],-,58,-,-,0
C[C@H](CO)N1C[C@H](C)[C@H](CN(C)C(=O)NC2CCCC2)Oc2cc(C#Cc3ccc(F)cc3)ccc2S1(=O)=O,0,0,0,0,-
Cc1cccc(CSCC(=O)NCc2ccc(S(N)(=O)=O)cc2)c1,0,0,15,0,0
SMILES,ERp5 inh,GSIS activator,SIRT5 block,S100A4 inh HTS,PDI inh
C[C@@H](NC(=O)C[C@@H]1CC[C@H]2[C@@H](COC[C@H](O)CN2Cc2ccc(C(F)(F)F)cc2)O1)c1ccccc1,0,0,0,0,-
O=C(C[C@@H]1C=C[C@@H](NC(=O)c2cccc(F)c2)[C@H](CO)O1)Nc1nccs1,0,0,0,0,-
COc1ccccc1N(CC(=O)NCC1CCCO1)C(=O)CNS(=O)(=O)c1ccc(Cl)cc1 (stereo not drawn),0,42,0,0,0
Cc1ccnc(NC(=O)CNC(=O)c2ccco2)c1,0,45,0,0,0
C[C@H]1CN([C@@H](C)CO)C(=O)c2cc(NS(=O)(=O)c3ccc(Cl)cc3)ccc2O[C@@H]1CN(C)Cc1ccncc1,0,0,0,0,-
COCCNC(=O)C[C@@H]1CC[C@H]2[C@H](COc3ccc(NC(=O)c4cnccn4)cc3C(=O)N2C)O1,0,0,0,0,-
C[C@H]1CN([C@@H](C)CO)C(=O)c2cc(NC(=O)Nc3ccccc3)ccc2O[C@@H]1CN(C)C(=O)NC1CCCCC1,0,0,0,0,-
COc1cccc(S(=O)(=O)N[C@H]2CC[C@@H](CCn3cc(-c4ccccc4OC)nn3)O[C@H]2CO)c1,0,0,0,0,-
O=C(Nc1cc(F)ccc1F)N1CC(=O)N2[C@H](CO)[C@@H](c3ccc(C#CC4CCCCC4)cc3)[C@H]2C1,0,0,0,0,-
O=C(NNS(=O)(=O)c1ccc(F)cc1)c1cccc(O)c1,0,0,17,0,0
CN1c2ccc(-c3ccc(F)cc3)cc2[C@H]2[C@H](CCN2C(=O)c2ccncc2)[C@@H]1CO,0,0,0,0,-
O=C(C1CCCC1)N1CCCCN2[C@H](CO)[C@@H](c3ccc(C#CC4CC4)cc3)[C@H]2C1,0,-,0,0,-
O=C(COC(=O)Cc1cn2ccsc2n1)NC12CC3CC(CC(C3)C1)C2,-,-,-,-,0
CC(=O)Cc1nsc(NC(=O)c2ccc(-c3cccc(Cl)c3)o2)n1,0,42,0,0,0
COc1ccc(S(=O)(=O)Nc2ccc3c(c2)C(=O)N([C@H](C)CO)C[C@@H](C)[C@H](CN(C)S(=O)(=O)c2ccc(Cl)cc2)OCCCC[C@H](C)O3)cc1,0,0,20,0,-
CCC(=O)N(C)C[C@H]1Oc2ncc(-c3ccc(C(=O)N(C)C)cc3)cc2C(=O)N([C@@H](C)CO)C[C@@H]1C,0,0,0,0,-
O=C(C[C@H]1C[C@@H]2c3cc(NC(=O)C4CCOCC4)ccc3O[C@@H]2[C@H](CO)O1)NCCN1CCCCC1,0,0,0,115,-
CO[C@@H]1CC[C@H]2CCN(C)C(=O)CCCN(C)C(=O)c3cccc(C#N)c3OC[C@@H]1O2,0,0,0,0,-
C[C@@H]1CN([C@H](C)CO)C(=O)c2cc(-c3ccc(F)cc3)cnc2O[C@H]1CN(C)C(=O)Cc1ccccn1,0,0,23,0,-
C[C@@H]1CN([C@@H](C)CO)C(=O)c2cccc(NC(=O)c3ccncc3)c2O[C@H]1CN(C)CC1CCCCC1,0,0,0,0,-
Cc1ccc(NS(=O)(=O)c2cccc(C(=O)N/N=C/c3c(C)nn(-c4ccccc4)c3N3CCCC3)c2)c(C)c1,-,0,-,-,0
CCCCCCCCCn1c2c(c(=N)c3c1CCC3)CCCC2,-,-,-,-,0
C[C@@H]1CN([C@@H](C)CO)C(=O)Cc2cc(NS(=O)(=O)c3cccs3)ccc2O[C@H]1CN(C)Cc1ccncc1,-,0,-,-,-
CC(=O)c1c(O)c2cccc3c2n(c1=O)CCC3,0,40,0,0,0
CC(C)CCN1C(=O)c2ccccc2C1c1nnnn1-c1ccc2c(c1)OCCO2 (stereo not drawn),0,0,25,0,-
COc1ccc(OC)c(CN2C(=O)c3ccccc3C2C(=O)NCC2CCCO2)c1 (stereo not drawn),0,52,0,0,0
